High-throughput results as filed in PubChem BioAssay.
A selection: hits, their analogues and other compounds. The true share with any hit is near 2.1%.
Dynein cargo inh: dynein cargo transport inhibition. 3617.4 mouse cells, GR-EGFP nuclear translocation imaging; test concentration mostly 20 µM; stimulated with dexamethasone, 1 µM; stronger effect = lower value. z-score, hits read low. hit rate 0.47% among 220,000. AID 1381;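 active means plate z-score of nuclear minus cytoplasmic receptor signal below a set negative limit, without overly bright fluorescence or cell loss, cut at about -3.5 in these data, passing the limit was not always enough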;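 further: z-score of nuclear minus cytoplasmic ring GR-EGFP intensity difference per well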
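Medium: Induction medium lacking tetracycline, stripped serum | Probe or stimulus: 1.0 µM final dexamethasone stimulus | Schedule: 48 h induction, then 1 h compound, then 30 min agonist, 37 °C | Signal: Automated 10x imaging of fixed Hoechst-stained cells | Evaluation: Per-cell GR-EGFP intensity, nucleus versus surrounding cytoplasmic ring, well-averaged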
Autophagy mod: alters autophagy in cells. MEF GFP-LC3 puncta imaging; test concentration mostly 10 µM. calls only at 10 µM (by protocol). hit rate 0.98% among 190,000;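 active means percentage of spot-positive cells more than 3 SD above its plate mean, without a fluorescence outlier flag or 80% toxicity; inconclusive means no clear call, values can overlap the other calls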;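 further: spot-positive cell cutoff set from DMSO-treated cells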
Ins promoter up: MIN6 insulin promoter up-regulation; MIN6 insulin promoter-GFP reporter, high-content imaging; stronger effect = higher value; z-score at 5 µM; hit rate 0.3% among 190,000; AID 1625;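 active means z-score above 3 at 5 µM with at least 500 cells counted in the well; inconclusive means wells under 500 cells, flagged as cytotoxic or low count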
PERK inh: inhibitors of human PERK kinase. Q9NZJ5. CHO PERK-DD fusion, SEAP luminescence translation reporter. inhibition, % at 5.6 µM. hit rate 0.17% among 220,000. AID 1416;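 active means inhibition above the mean inhibition of all tested compounds plus 3 SD, set separately per screening campaign, cut at about 2.9% in these data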;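 further: PERK kinase domain activated by AP20187 dimerizer at 100 nM; 0% = DMSO with dimerizer and 100% = rapamycin at 8.4 µM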
Target sequence (Q9NZJ5 whole entry, looked up, the tested form may be a part): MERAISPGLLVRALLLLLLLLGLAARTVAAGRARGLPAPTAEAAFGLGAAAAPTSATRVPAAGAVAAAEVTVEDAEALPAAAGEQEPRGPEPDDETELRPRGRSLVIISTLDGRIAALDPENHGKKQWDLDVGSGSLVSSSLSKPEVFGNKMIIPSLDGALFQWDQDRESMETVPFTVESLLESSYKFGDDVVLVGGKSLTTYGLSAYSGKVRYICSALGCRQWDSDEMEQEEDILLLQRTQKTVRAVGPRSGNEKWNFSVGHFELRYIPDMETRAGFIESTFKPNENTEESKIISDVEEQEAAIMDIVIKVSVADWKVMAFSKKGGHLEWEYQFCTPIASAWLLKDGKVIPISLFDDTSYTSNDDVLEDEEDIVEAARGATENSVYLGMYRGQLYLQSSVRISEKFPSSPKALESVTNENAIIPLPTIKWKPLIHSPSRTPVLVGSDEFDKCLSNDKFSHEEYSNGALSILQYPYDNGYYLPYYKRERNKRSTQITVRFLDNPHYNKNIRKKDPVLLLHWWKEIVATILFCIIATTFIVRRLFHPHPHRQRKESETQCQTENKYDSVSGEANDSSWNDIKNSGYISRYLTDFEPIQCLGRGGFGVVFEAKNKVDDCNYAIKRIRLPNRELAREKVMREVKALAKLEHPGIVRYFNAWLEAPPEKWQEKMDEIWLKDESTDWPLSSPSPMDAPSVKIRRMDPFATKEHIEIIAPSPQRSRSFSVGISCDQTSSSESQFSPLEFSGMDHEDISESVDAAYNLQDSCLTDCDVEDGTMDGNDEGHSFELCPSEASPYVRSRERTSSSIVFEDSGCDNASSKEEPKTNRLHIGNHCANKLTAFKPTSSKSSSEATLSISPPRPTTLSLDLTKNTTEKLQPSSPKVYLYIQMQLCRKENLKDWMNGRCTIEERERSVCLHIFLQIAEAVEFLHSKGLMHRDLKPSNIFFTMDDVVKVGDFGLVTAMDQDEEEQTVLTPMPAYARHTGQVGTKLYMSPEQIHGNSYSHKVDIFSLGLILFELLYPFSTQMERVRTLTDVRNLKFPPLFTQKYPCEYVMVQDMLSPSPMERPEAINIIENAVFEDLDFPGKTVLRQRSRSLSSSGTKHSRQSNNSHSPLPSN
Insulin prom inh: TRM-6 insulin promoter activity inhibition. hit rate 0.9% among 130,000. AID 1273. TRM-6 cells, insulin promoter-eGFP reporter, imaging; reporter expression induced with tamoxifen. inhibition, % at 2 µM;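 active means inhibition above the mean plus 3 SD, with well images judged a real hit on visual review, cut at about 60% in these data, passing the limit was not always enough; inconclusive means inhibition over the cutoff but images rejected on review; inactive means inhibition not above the cutoff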
Numbers without * were called inactive; i = inactive; ? = inconclusive; · = no result given; + = active, no number.

SMILES	Dynein cargo inh	Autophagy mod	Ins promoter up	PERK inh	Insulin prom inh
COc1cc(C2C(N3C(=O)c4ccccc4C3=O)C(=O)N2c2cccc(C)c2)cc(OC)c1OC (stereo not given)	0.15	i	·	0	-17
NS(=O)(=O)c1ccc(NC(=O)C2Cc3ccccc3C(=O)O2)cc1 (stereo not given)	1.5	i	0.43	0	71*
Cc1oc(S(=O)(=O)N2CCCC2)cc1C(=O)Nc1ccccc1	-0.84	·	-0.64	2	·
CCOC(=O)C(Cc1ccc(O)cc1)NC(=O)CNC(=O)C1CCCN1C(=O)OC(C)(C)C (stereo not given)	-0.67	i	0.71	2	·
CC(=O)NC(Cc1ccccc1C)C(=O)NC1CCN(C(=O)c2ccc(C)cc2)CC1 (stereo not given)	1.3	+	-0.4	0	27
COc1ccc(NC(=S)NC(NC(=O)c2cccc3ccccc23)C(Cl)(Cl)Cl)c([N+](=O)[O-])c1 (stereo not given)	0.91	+	0.17	-1	-6
CC(NC(=O)Nc1cccc([N+](=O)[O-])c1)(C(F)(F)F)C(F)(F)F	-0.29	i	0.54	1	·
Cc1nc(CN(C)C(=O)c2ccccc2OC2CCN(S(C)(=O)=O)CC2)cs1	0.29	+	-0.16	0	·
Fc1ccc(C[n+]2csc3ccccc32)cc1	0.46	i	·	1	-4
O=C(Nc1ccc([N+](=O)[O-])cc1)Nc1ccc(OC(F)F)c(Cl)c1	0.67	+	?	0	45
CC(C)OC(=O)CSc1nc(Cc2ccccc2)nc2ccccc12	0.13	i	-0.42	-1	-7
COc1ccccc1C(=O)Nc1c(C)n(C)n(-c2ccccc2)c1=O	-0.74	i	-0.23	1	·
CC1=C(C(N)=O)S(=O)(=O)c2ccccc21	-0.14	·	0.28	3.1*	·
N#Cc1c(NC(=O)CCn2cnc3ccccc3c2=O)oc(-c2ccccc2)c1-c1ccccc1	0.0014	i	·	0	75*
COc1ccc(NC(=S)NC(NC(=O)c2ccccc2Cl)C(Cl)(Cl)Cl)c([N+](=O)[O-])c1 (stereo not given)	-0.29	i	·	-1	-13
CC(C)CCNC(=O)NC(=O)COC(=O)C1=COCCO1	-0.058	i	·	2	78*
O=C(CCN1C(=O)c2ccc([N+](=O)[O-])cc2C1=O)Nc1nccs1	-0.49	+	0.42	0	·
CC1CN(C(=O)N2CCCCC2)CCN1C(=O)N1CCCCC1 (stereo not given)	-0.9	i	-0.55	1	-85
CC1CCN(C(=O)CN2C(=O)C(=O)c3ccccc32)CC1	0.75	+	-0.63	1	·
COc1ccc2nc(-c3ccc(Cl)cc3)cc(C(=O)O)c2c1	-0.39	·	-0.08	0	·
Cn1c(N)c(C(=O)COC(=O)CSc2ccc(Cl)cc2)c(=O)n(C)c1=O	-0.32	i	0.23	0	0
Cc1cc(C(=O)O)ccc1-n1c(C)ccc1C	0.18	i	·	3.3*	50
Cc1ccc2nc(-c3sc4nc(C)cc(C)c4c3N)[nH]c2c1	-2.8	i	·	-1	44
Cc1cc(C)n2nc(N)c(N=Nc3cccc(Cl)c3)c2n1	-0.72	i	-0.65	-2	62*
Cc1ccc(OCCNC(=O)Cc2ccc(F)cc2)cc1	0.36	i	-0.07	1	·
SMILES	Dynein cargo inh	Autophagy mod	Ins promoter up	PERK inh	Insulin prom inh
NC(=O)c1ccccc1N/C=C/C(=O)c1ccc(F)cc1	2.9	i	0.34	0	21
CCN1C(=O)CC(N2CCOCC2)C1=O (stereo not given)	0.15	i	·	3.0*	24
CCCC(C(=O)NCc1ccccc1)N(C(=O)Cn1nnc(-c2cccs2)n1)c1ccc2c(c1)OCCO2 (stereo not given)	-0.058	+	-0.65	1	62
O=C(O)CCCN1C(=O)NC2NC(=O)NC21 (stereo not given)	-0.9	+	0.47	1	38
CN(C)c1ccc(/C=C2\SC(=O)N(CC(O)Cn3c4ccccc4c4ccccc43)C2=O)cc1 (stereo not given)	-0.67	+	·	0	·
CN1CCN(C2=C(Cl)C(=O)N(C3CCCCC3)C2=O)CC1	-0.56	i	-0.86	-1	·
Cc1ccc(C2C(C#N)=C(N)Oc3cc(C)oc(=O)c32)o1 (stereo not given)	-1.2	i	·	0	-17
COc1cc(S(=O)(=O)N2CCOCC2)ccc1NC(=O)COC(=O)C12CC3CC(CC(C3)C1)C2	0.94	i	3.9*	0	58
CCc1nnc(NC(=O)c2ccc3nc(CC)c(CC)nc3c2)s1	0.84	i	0.29	2	·
C/C(=N\Nc1nc(C)cc(C)n1)c1ccc(N2CCOCC2)cc1	0.037	i	-1.7	1	17
Cc1cc(/C=C2\SC(=S)N(Cc3ccco3)C2=O)c(C)n1-c1ccccc1	-2.1	+	1.2	1	-223
O=C1NC(c2ccncc2)C(C(=O)c2cccs2)C(O)(C(F)(F)F)N1 (stereo not given)	0.6	i	0.61	3.0*	67
Cn1c2ccccc2c(=O)c2c(=O)n(C3CCCCC3)c(-c3ccco3)nc21	-0.37	i	-0.67	0	22
C=CCSc1nc2ccccc2n1S(=O)(=O)c1ccc(C)cc1	4.6	i	·	1	95*
COc1ccccc1NC(=O)CSc1nnc(-c2ccc(NC(C)=O)cc2)n1C	-0.51	+	0.8	0	0
CCn1c(=O)n(-c2ccc(Cl)cc2)c(=O)c2c3c(sc21)COC(C)(C)C3	0.66	i	0.85	0	74*
Cc1ccc2[nH]c(=O)c(CN(CC3CCCO3)C(=S)NCc3ccco3)cc2c1 (stereo not given)	-0.022	i	0.95	-1	-67
COc1cc(N2CCCC2)c(OC)cc1/C=C(/C#N)c1ccc(F)cc1	-2.2	+	·	1	-26
COc1cccc(Nc2c3c(nc4c(-c5ccccc5)c(C)nn24)CCC3)c1	0.027	i	-0.14	-1	94*
Cc1ccc(NC(=O)CNc2cccc(C)c2C)c(C)c1	-0.39	i	-0.92	0	67
Nc1nc(CN2CCN(c3ccccn3)CC2)nc(Nc2ccc(Cl)cc2)n1	-1.3	i	-0.3	-2	0
CCOc1cc(NC(=S)NCCCN2CCOCC2)c(OCC)cc1NC(=O)c1cccs1	1.2	+	-0.01	-1	-21
NC(=O)CC(NC(=O)Cc1cccc2ccccc12)c1ccc(N2CCc3ccccc3C2)c([N+](=O)[O-])c1 (stereo not given)	-1	·	-0.36	·	·
COc1ccc2nc(-n3c(C)ccc3C)sc2c1	-0.99	i	0.22	0	-44
COc1ccc(C2C=C(C34CC5CC(CC(C5)C3)C4)NC(=S)N2)cc1 (stereo not given)	-0.46	i	-1.7	0	·
Cc1c(F)cccc1NC(=O)CCCCCC1NC(=O)NC1C (stereo not given)	-0.37	i	0.08	1	·
C=C(C)C(=O)Nc1cccc(C2=NOC3(C2)C[C@H](C(N)=O)N(C(=O)c2ccccc2C(=O)c2ccccc2)C3)c1 (stereo not given in full)	-0.13	·	1.3	·	·
